Assay results taken from ChEMBL document CHEMBL1121537, “Anticoccidial derivatives of 6-azauracil. 3. Synthesis, high activity, and short plasma half-life of 1-phenyl-6-azauracils containing sulfonamide substituents” (J Med Chem, 1980).

Experiments:
Eimeria tenella [1] = assay: Minimum effective concentration required to prevent formation of detectable lesions in Eimeria tenella infected leghorn cockerels.; type: functional; details: read-out: MEC
Procedure, shortened: (§1)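 Leghorn cockerels infected with Eimeria tenella, screened by a modified version of a published screening method. The minimum effective concentration, in ppm, is the lowest level that prevents detectable lesions.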

[2] = Half life in plasma of older birds; type: ADME, organism-based, Gallus gallus; details: chicken
Procedure, shortened: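 Plasma half-life in older birds, about 9-10 weeks old, determined by a previously described method.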

Gallus gallus [3] = assay: Plasma level measured 3h after oral administration of 4-5 mg/kg body weight in older birds; type: functional, organism-based
Procedure, shortened: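 Older birds, about 9-10 weeks old, given 4-5 mg/kg body weight orally; drug level in plasma measured 3 h after dosing, in mcg/mL.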

[4] = Half life in plasma of young cockerels; type: ADME, organism-based, Gallus gallus; details: male, chicken
Procedure, shortened: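 Plasma half-life in young cockerels, about 10 days old, determined by a previously described method.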

Gallus gallus [5] = assay: Plasma level measured 3h after oral administration of 4-5 mg/kg body weight in young cockerels; type: functional, organism-based
Procedure, shortened: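 Young cockerels, about 10 days old, given 4-5 mg/kg body weight orally; drug level in plasma measured 3 h after dosing, in mcg/mL.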

Gallus gallus [6] = species: Gallus gallus; assay: Minimum effective concentration required to prevent formation of detectable lesions in Eimeria tenella infected leghorn cockerels; type: functional; procedure, shortened: as §1
Eimeria tenella [7] = assay: The compound was evaluated for the variations in the vulnerability to Eimeria tenella; type: functional; details: read-out: MEC
Eimeria acervulina [8] = assay: The compound was evaluated for the variations in the vulnerability to Eimeria acervulina; type: functional; details: read-out: MEC
Gallus gallus [9] = species: Gallus gallus; assay: The compound was evaluate for the minimum amount required to prevent formation of detectable disease lesions against Eimeria tenella infections.; type: functional; procedure, shortened: as §1
Eimeria tenella [10] = assay: The compound was evaluated for the variations in the vulnerability to Eimeria tenella,; type: functional; details: read-out: MEC
Eimeria acervulina [11] = assay: The compound was evaluated for the variations in the vulnerability to Eimeria acervulina; value ranges from 15-30; type: functional; details: read-out: MEC
Eimeria maxima = assay: The compound was evaluated for the variations in the vulnerability to Eimeria maxima; type: functional; details: read-out: MEC
Gallus gallus [12] = species: Gallus gallus; assay: Minimum effective concentration required to prevent formation of detectable lesions in Eimeria tenella infected leghorn cockerels; value ranges from 15 to 30; type: functional; procedure, shortened: as §1

| SMILES | minimal effective concentration (Eimeria tenella [1]) [µg/mL] | also measured |
| --- | --- | --- |
| O=c1cnn(-c2ccc(S(=O)(=O)Cl)cc2)c(=O)[nH]1 | > 250 |  |
| Cc1cc(Cl)cc(-n2ncc(=O)[nH]c2=O)c1 | 15 | half-life [2]: 20 h; Plasma level (Gallus gallus [3]): 21.7 µg/mL |
| O=c1cnn(-c2cc(Br)c(S(=O)(=O)N3CCOCC3)c(Br)c2)c(=O)[nH]1 | > 30 |  |
| O=c1cnn(-c2ccc(S(=O)(=O)N3CCCCC3)c(Cl)c2)c(=O)[nH]1 | 250 |  |
| O=c1cnn(-c2ccc(S(=O)(=O)N3CCC(O)CC3)c(Cl)c2)c(=O)[nH]1 | > 250 |  |
| Cc1cc(C)cc(-n2ncc(=O)[nH]c2=O)c1 | 30 | half-life [2]: 12 h; half-life [4]: 6 h; Plasma level (Gallus gallus [3]): 22.4 µg/mL; Plasma level (Gallus gallus [5]): 8.1 µg/mL |
| O=c1cnn(-c2ccc(S(=O)(=O)N(Cc3ccccc3)Cc3ccccc3)c(Cl)c2)c(=O)[nH]1 | > 250 |  |
| CCN(CC)S(=O)(=O)c1c(C)cc(-n2ncc(=O)[nH]c2=O)cc1Cl | 250 |  |
| Cc1cc(-n2ncc(=O)[nH]c2=O)ccc1S(=O)(=O)N(C)C1CCCC1 | > 120 |  |
| C=CCN(CC=C)S(=O)(=O)c1ccc(-n2ncc(=O)[nH]c2=O)cc1Cl | 250 |  |
| O=c1cnn(-c2ccc(S(=O)(=O)N3CCSC3)c(Cl)c2)c(=O)[nH]1 | > 120 |  |
| O=c1cnn(-c2ccc(S(=O)(=O)NCc3ccccc3Cl)c(Cl)c2)c(=O)[nH]1 | > 250 |  |
| O=c1cnn(-c2cc(Cl)c(Cl)c(Cl)c2)c(=O)[nH]1 | 4 |  |
| COc1c(Cl)cc(-n2ncc(=O)[nH]c2=O)cc1Cl | 250 | half-life [4]: 2 h |
| Cc1cccc(-n2ncc(=O)[nH]c2=O)c1 |  | MEC (Gallus gallus [6]): >120 p.p.m. |
| O=c1cnn(-c2cccc(Cl)c2)c(=O)[nH]1 | 120 |  |
| Cc1cc(-n2ncc(=O)[nH]c2=O)ccc1S(=O)(=O)N1CCN(C=O)CC1 | 500 |  |
| O=c1cnn(-c2ccc(S(=O)(=O)N3CCCCC3)cc2)c(=O)[nH]1 | 250 |  |
| Cc1cc(-n2ncc(=O)[nH]c2=O)cc(Cl)c1S(=O)(=O)N1CCSCC1 | 120 |  |
| CCN(C)S(=O)(=O)c1ccc(-n2ncc(=O)[nH]c2=O)cc1Cl | 120 |  |
| O=c1cnn(-c2ccc(S(=O)(=O)Nc3c(F)c(F)c(F)c(F)c3F)c(Cl)c2)c(=O)[nH]1 | > 60 |  |

| SMILES | minimal effective concentration (Eimeria tenella [1]) [µg/mL] | also measured |
| --- | --- | --- |
| O=c1cnn(-c2ccc(S(=O)(=O)NC3CCCCC3)c(Cl)c2)c(=O)[nH]1 | > 500 |  |
| NS(=O)(=O)c1ccc(NS(=O)(=O)c2ccc(-n3ncc(=O)[nH]c3=O)cc2)cc1 | 500 |  |
| CN(CCO)S(=O)(=O)c1ccc(-n2ncc(=O)[nH]c2=O)cc1Cl | > 120 |  |
| CCCN(C)S(=O)(=O)c1c(C)cc(-n2ncc(=O)[nH]c2=O)cc1C | 120 |  |
| Cc1cc(-n2ncc(=O)[nH]c2=O)cc(Cl)c1S(=O)(=O)N1CCOCC1 | 10 | half-life [4]: 1 h; Plasma level (Gallus gallus [5]): 0.38 µg/mL; minimal effective concentration (Eimeria tenella [7]): 10 µg/mL; minimal effective concentration (Eimeria acervulina [8]): 60 µg/mL |
| O=C1CCN(S(=O)(=O)c2ccc(-n3ncc(=O)[nH]c3=O)cc2Cl)CC1 | > 250 |  |
| NS(=O)(=O)c1ccc(-n2ncc(=O)[nH]c2=O)cc1Cl | > 120 |  |
| Cc1cc(-n2ncc(=O)[nH]c2=O)cc(C)c1S(=O)(=O)Cl | 250 |  |
| CCCCN(CC#N)S(=O)(=O)c1ccc(-n2ncc(=O)[nH]c2=O)cc1Cl | > 120 |  |
| O=c1cnn(-c2cc(Cl)cc(Cl)c2)c(=O)[nH]1 | 4 | half-life [2]: 150 h; half-life [4]: 56 h; Plasma level (Gallus gallus [3]): 24.3 µg/mL; Plasma level (Gallus gallus [5]): 14.5 µg/mL |
| CN(C1CCCC1)S(=O)(=O)c1ccc(-n2ncc(=O)[nH]c2=O)cc1Cl | > 120 |  |
| O=c1cnn(-c2ccc(S(=O)(=O)N3CCSCC3)c(Cl)c2)c(=O)[nH]1 | 60 |  |
| O=c1cnn(-c2ccc(S(=O)(=O)N3CCOCC3)cc2)c(=O)[nH]1 | > 250 |  |
| Cc1cc(-n2ncc(=O)[nH]c2=O)cc(C)c1S(=O)(=O)N1CCCC1 | 60 |  |
| CN(c1ccccc1)S(=O)(=O)c1ccc(-n2ncc(=O)[nH]c2=O)cc1Cl | > 250 |  |
| Cc1cc(-n2ncc(=O)[nH]c2=O)cc(C)c1S(=O)(=O)N(C)C | 60 |  |
| Cc1ccc(NS(=O)(=O)c2ccc(-n3ncc(=O)[nH]c3=O)cc2Cl)cc1Cl | > 250 |  |
| Cc1cc(Cl)cc(NS(=O)(=O)c2ccc(-n3ncc(=O)[nH]c3=O)cc2Cl)c1 | > 250 |  |
| O=c1cnn(-c2ccccc2)c(=O)[nH]1 | 500 | half-life [4]: 8 h |
| CN(C)S(=O)(=O)c1ccc(-n2ncc(=O)[nH]c2=O)cc1Cl | 250 |  |
| CCOC(CN(CC(OCC)OCC)S(=O)(=O)c1ccc(-n2ncc(=O)[nH]c2=O)cc1Cl)OCC | 250 |  |

| SMILES | minimal effective concentration (Eimeria tenella [1]) [µg/mL] | also measured |
| --- | --- | --- |
| Cc1cc(-n2ncc(=O)[nH]c2=O)cc(Cl)c1S(=O)(=O)N(C)C | 60 |  |
| CCOC(=O)N1CCN(S(=O)(=O)c2ccc(-n3ncc(=O)[nH]c3=O)cc2Cl)CC1 | > 250 |  |
| Cc1cc(-n2ncc(=O)[nH]c2=O)cc(C)c1S(=O)(=O)N(C)Cc1ccccc1 | 60 |  |
| CN(Cc1ccc(Cl)cc1)S(=O)(=O)c1ccc(-n2ncc(=O)[nH]c2=O)cc1Cl | 500 |  |
| O=c1cnn(-c2ccc(S(=O)(=O)N3CCOCC3)c(Cl)c2)c(=O)[nH]1 | 30 | half-life [4]: 2.1 h; Plasma level (Gallus gallus [5]): 1.9 µg/mL; minimal effective concentration (Eimeria tenella [7]): 30 µg/mL; minimal effective concentration (Eimeria acervulina [8]): 120 µg/mL |
| O=c1cnn(-c2ccc(S(=O)(=O)Nc3cccc(Cl)c3)c(Cl)c2)c(=O)[nH]1 | > 500 |  |
| O=c1cnn(-c2cc(Cl)c(N3CCOCC3)c(Cl)c2)c(=O)[nH]1 |  | MEC (Gallus gallus [9]): 15 p.p.m.; minimal effective concentration (Eimeria tenella [10]): 15 µg/mL; minimal effective concentration (Eimeria acervulina [11]): 30 µg/mL; minimal effective concentration (Eimeria maxima): 15 µg/mL |
| COCCN(CCOC)S(=O)(=O)c1c(C)cc(-n2ncc(=O)[nH]c2=O)cc1C | 250 |  |
| CCCN(C)S(=O)(=O)c1ccc(-n2ncc(=O)[nH]c2=O)cc1Cl | 250 |  |
| C=CCN(C)S(=O)(=O)c1ccc(-n2ncc(=O)[nH]c2=O)cc1Cl | 60 |  |
| O=c1cnn(-c2ccc(S(=O)(=O)N3CCCC3)c(Cl)c2)c(=O)[nH]1 | 250 |  |
| CCCN(CCC)S(=O)(=O)c1ccc(-n2ncc(=O)[nH]c2=O)cc1Cl | > 250 |  |
| Cc1cc(-n2ncc(=O)[nH]c2=O)ccc1S(=O)(=O)N1CCOCC1 |  | half-life [4]: 1.1 h; MEC (Gallus gallus [12]): 15 p.p.m.; Plasma level (Gallus gallus [5]): 3.1 µg/mL; minimal effective concentration (Eimeria tenella [7]): 15 µg/mL; minimal effective concentration (Eimeria acervulina [8]): 30 µg/mL |
| CCN(C(C)C)S(=O)(=O)c1ccc(-n2ncc(=O)[nH]c2=O)cc1C | 500 |  |
| O=c1cnn(-c2cc(Cl)c(S(=O)(=O)N3CCOCC3)c(Cl)c2)c(=O)[nH]1 |  | MEC (Gallus gallus [9]): 30 p.p.m.; minimal effective concentration (Eimeria tenella [7]): 15 µg/mL; minimal effective concentration (Eimeria acervulina [8]): 30 µg/mL |
| CC(C)(C)CC(C)(C)NS(=O)(=O)c1ccc(-n2ncc(=O)[nH]c2=O)cc1 | > 120 |  |
| O=c1cnn(-c2ccc(S(=O)(=O)NC3CCCCCCC3)c(Cl)c2)c(=O)[nH]1 | > 250 |  |
| C=CCN(C)S(=O)(=O)c1ccc(-n2ncc(=O)[nH]c2=O)cc1C | 120 |  |
| COc1ccc(NS(=O)(=O)c2c(C)cc(-n3ncc(=O)[nH]c3=O)cc2C)cc1 | > 250 |  |
| O=c1cnn(-c2ccc(S(=O)(=O)N3CCC(Cc4ccccc4)CC3)c(Cl)c2)c(=O)[nH]1 | > 250 |  |
